Experimental data as given in article PMC6447045 (Nature chemical biology, 2019).

Legend:
[1] = test system: HIF-2 target genes in 786-O cells; assay: qPCR of endogenous HIF-2 target genes in 786-O cells; assay type: cell-based; details: 24 hours, PT2385 0.01-10 μM, T1001, M1001, M1002 10 μM
Summary of the method: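 786-O cells were grown in RPMI1640 with 10% FBS in 6-well plates at 37 °C, 5% CO2. Compound was given at various concentrations with 0.1% DMSO, and DMSO alone served as control. After 24 h, RNA was isolated and converted to cDNA. SYBR Green real-time PCR was normalized to ACTB. Values are mean ± s.d., n=3 independent cultures.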

[2] = test system: HIF-2 and HIF-1 target genes in Hep3B cells; assay: qPCR of HIF target genes in Hep3B cells under hypoxia; assay type: cell-based; details: hypoxia (1% O2), 10 μM, 8 h
HIF-1α-ARNT heterodimer = HIF-1α-ARNT heterodimer (Mus musculus, UniProt Q61221); assay: TR-FRET-based in vitro binding assay, HIF-1α-ARNT; assay type: biochemical
[3] = test system: HIF-2 (EPO and NDRG1) and HIF-1 (PGK1) target genes in Hep3B cells; assay: qPCR in Hep3B cells, PHD inhibitors and HIF-2α agonist co-treatment; assay type: cell-based; details: 10 μM PHD inhibitor alone
Summary of the method: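 Hep3B cells were grown in DMEM with 10% FBS in 6-well plates. They were pretreated with 10 μM molidustat or roxadustat for 8 h, then 5 μM agonist was added (final DMSO 0.1%). After a further 24 h, RNA was isolated and reverse-transcribed. Target mRNAs were quantified by SYBR Green real-time PCR and normalized to ACTB in the same sample.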

| effect on HIF-1α-ARNT subunit interactions (HIF-1α-ARNT heterodimer) | Structure (SMILES) | effect on expression of endogenous HIF-2 target genes [1] | effect on expression of HIF-2 specific and HIF-1 specific genes [2] | effect on HIF-1 selective target gene (PGK1) [3] | increase of expression of HIF-2 target genes (EPO and NDRG1) [3] |
| --- | --- | --- | --- | --- | --- |
| no PT2385 effect | CS(=O)(=O)c1ccc(Oc2cc(F)cc(C#N)c2)c2c1[C@H](O)C(F)(F)C2 [PT2385, (S)-3-((2,2-Difluoro-1-hydroxy-7-(methylsulfonyl)-2,3-dihydro-1 H-inden-4-yl)oxy)-5-fluorobenzonitrile] | dose-dependent inhibitory activity | decreased the expression of HIF-2 specific genes (VEGF, EPO and NDRG1) but not the HIF-1 specific gene (PGK1) |  |  |
|  | O=c1c(-n2ccnn2)c[nH]n1-c1cc(N2CCOCC2)ncn1 [molidustat] |  |  | relatively small effects | 3–5 fold |
|  | Cc1nc(C(=O)NCC(=O)O)c(O)c2ccc(Oc3ccccc3)cc12 [roxadustat] |  |  | relatively small effects | 3–5 fold |
